# Measured values pooled from the literature.
# pIC50: −log10 of the molar value.
SMILES,cell line,assay,setting,pIC50
C[C@H](Nc1ncnc2nc[nH]c12)c1cc2cccc(Cl)c2c(=O)n1-c1ccccc1,CD4+ T,"IL-2 release, inhibitor",,8.72
CC(=O)OCCC1=CC2C=CC=CC1C2C1CCCCC1=O (centres unmarked),Jurkat,"cell growth or viability, flow cytometry",,7.19
CC[C@@]1(O)C(=O)OCc2c1cc1n(c2=O)Cc2cc3ccccc3nc2-1,RPMI 8402,"cell growth or viability, MTT",96 h,8.40
COc1cccc(C(=O)O[C@@H]2CN3Cc4c(cc5c(c4OC)OCO5)[C@@]24C=C[C@H](OC)C[C@@H]34)c1,MOLT-4,"cell growth or viability, WST-1",,< 5.00
O=c1c(O[C@@H]2O[C@H](CO)[C@@H](O)[C@H](O)[C@H]2O)c(-c2ccc(O)c(O)c2)oc2cc(O)cc(O)c12,SW780,"cell growth or viability, ATP luminescence",72 h,4.70
C#Cc1cccc(Nc2ncnc3cc(OCCOC)c(OCCOC)cc23)c1,PaCa-2,"cell growth or viability, MTT",,7.22
Cn1cc(C(c2cccc(/C=C/C(=O)O)c2)c2cn(C)c3ccccc23)c2ccccc21,LNCaP,"cell growth or viability, MTT",48 h,< 4.70
CC(=O)c1cccc(N=Nc2c(C(=O)O)cc(O)c(O)c2O)c1,PaCa-2,"cell growth or viability, MTT",,5.02
Cn1cc(C(c2ccc(/C=C/C(=O)O)s2)c2cn(C)c3ccccc23)c2ccccc21,LNCaP,"cell growth or viability, MTT",48 h,< 4.70
COc1c2c(cc3c1OCO3)[C@]13C=C[C@H](OC)C[C@H]1N(C2)C[C@H]3OC(=O)c1cccc(C)c1,MOLT-4,"cell growth or viability, WST-1",,< 5.00
c1ccc(CNCc2cc3c(-c4ccccc4)n[nH]c3c(Nc3ccccc3)n2)cc1,MIA PaCa-2,"cell growth or viability, MTS",48 h,5.59
O=c1c(O)c(-c2cc(O)c(O)c(O)c2)oc2cc(O)cc(O)c12,SW780,"cell growth or viability, ATP luminescence",72 h,4.68
CC(=O)c1cccc(/N=N/c2cc(/C=C/C(=O)O)ccc2O)c1,PaCa-2,"cell growth or viability, MTT",,< 4.30
COC(=O)CCC1=CC2C=CC=CC1C2C1CCCCC1=O (centres unmarked),Jurkat,"cell growth or viability, flow cytometry",,6.80
OC[C@H]1O[C@@H](Oc2cc3c(O)cc(O)cc3[o+]c2-c2ccc(O)c(O)c2)[C@H](O)[C@@H](O)[C@@H]1O,SW780,"cell growth or viability, ATP luminescence",72 h,3.77
CCCCC1=CC2C=CC=CC1C2C1CCCCC1=O (centres unmarked),Jurkat,"cell growth or viability, flow cytometry",,7.43
CCN(CC)CCCCNc1ncc2cc(-c3cc(OC)cc(OC)c3)c(NC(=O)NC(C)(C)C)nc2n1,SW780,"cell growth or viability, MTT",5 days,7.30
COc1ccc(-c2nc(OCc3cn(CC(=O)Nc4cccc(OC)c4)nn3)c3ccccc3n2)cc1,WRL68,"cell growth or viability, MTT",72 h,4.08
Cc1ccc2c(c1)c(C(c1ccc(/C=C/C(=O)O)s1)c1cn(C(C)C)c3ccc(C)cc13)cn2C(C)C,LNCaP,"cell growth or viability, MTT",48 h,> 5.52
CC(C)C[C@H](NC(=O)[C@H](Cc1ccccc1)NC(=O)c1cnccn1)B(O)O,LOU-NH91,"cell growth or viability, ATP luminescence",,7.96
COc1ccc(C(=O)O[C@@H]2CN3Cc4c(cc5c(c4OC)OCO5)[C@@]24C=C[C@H](OC)C[C@@H]34)cc1,MOLT-4,"cell growth or viability, WST-1",,< 5.00
O=c1c(O)c(-c2ccc(O)c(O)c2)oc2cc(O)cc(O)c12,SW780,"cell growth or viability, ATP luminescence",72 h,4.36
COc1cccc2c1C(=O)c1c(O)c3c(c(O)c1C2=O)C[C@@](O)(C(=O)CO)C[C@@H]3O[C@H]1C[C@H](N)[C@H](O)[C@H](C)O1,MIA PaCa-2,"cell growth or viability, MTS",48 h,7.31
O=C(O)/C=C/c1ccc(O)cc1,PaCa-2,"cell growth or viability, MTT",,< 4.30
CN1CCN(c2ccc3nc(-c4c(N)c5c(F)cccc5[nH]c4=O)[nH]c3c2)CC1,SW780,"cell growth or viability, MTT",5 days,6.35
COc1cc(N2CCC(N3CCN(C)CC3)CC2)ccc1Nc1ncc(Cl)c(Nc2ccccc2S(=O)(=O)C(C)C)n1,Rh4,cell growth or viability,72 h,7.05
COc1cc(Nc2nccc(-c3cnn4nc(OC)ccc34)n2)cc(C(F)(F)F)c1,COV434,"cell growth or viability, ATP luminescence",,6.30
COc1cc2c(Oc3ccc(NC(=O)C4(C(=O)Nc5ccc(F)cc5)CC4)cc3F)ccnc2cc1OCCCN1CCOCC1,Rh4,cell growth or viability,72 h,6.66
CC(C)n1cc(C(c2ccc(/C=C/C(=O)O)s2)c2cn(C(C)C)c3ccccc23)c2ccccc21,LNCaP,"cell growth or viability, MTT",48 h,4.59
CC(C)(C)SCCCC1=CC2C=CC=CC1C2C1CCCCC1=O (centres unmarked),Jurkat,"cell growth or viability, flow cytometry",,7.24
O=C(O)/C=C/c1ccc(C(c2c[nH]c3ccccc23)c2c[nH]c3ccccc23)s1,LNCaP,"cell growth or viability, MTT",48 h,4.26
Cc1cc(Nc2ncc(Cl)c(Nc3ccccc3S(=O)(=O)C(C)C)n2)c(OC(C)C)cc1C1CCNCC1,Rh4,cell growth or viability,72 h,6.47
